What was measured:
Sapajus apella [1] = test: Iron-clearing efficiency in iron-loaded Cebus apella at 150 umol/kg, sc; format: functional
Procedure, shortened: (§1)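 Cebus apella monkeys (3.5–4 kg), iron overloaded with iv iron dextran (about 500 mg Fe/kg), used at least 60 d later; single 150 μmol/kg dose. Feces and urine collected every 24 h from 4 d before to 5 d after dosing; iron by flame atomic absorption. Efficiency = (2-day post-drug iron minus mean 4-day baseline) / theoretical output, as percent; mean ± SEM.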

Rattus norvegicus [2] = test: Iron-clearing efficiency in non-iron-overloaded Sprague-Dawley rat at 300 umol/kg, sc; format: functional
Procedure, shortened: (§2)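 Bile-duct-cannulated, non-iron-overloaded male Sprague-Dawley rats (400–450 g), single 300 μmol/kg dose po or sc, given in water or as the monosodium salt depending on compound. Bile collected at 3-h intervals for 24 h; urine at 24 h. Efficiency = (treated minus control iron excretion) / theoretical output, as percent; mean ± SEM.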

Rattus norvegicus [3] = test: Distribution in Sprague-Dawley rat kidney at 300 umol/kg, sc after 8 hrs; format: ADME, organism-based; settings: in vivo
Procedure, shortened: (§3)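 Male Sprague-Dawley rats (250–350 g), single sc 300 μmol/kg dose; euthanized by CO2 at 2, 4, 6, 8 h (n = 3 per time point). Citrated cardiac-puncture plasma; tissues homogenized in water 1:2 (w/v), proteins precipitated with methanol at −20 °C, filtered. Reversed-phase HPLC with UV at 310 nm; levels from calibration curves, as nmol/g wet weight; detection limit about 5 nmol/g.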

Rattus norvegicus [4] = test: Distribution in Sprague-Dawley rat pancreas at 300 umol/kg, sc after 8 hrs; format: ADME, organism-based; settings: in vivo; procedure, shortened: as §3
Rattus norvegicus [5] = test: Iron-clearing efficiency in non-iron-overloaded Sprague-Dawley rat at 300 umol/kg, po; format: functional; procedure, shortened: as §2
Rattus norvegicus [6] = test: Distribution in Sprague-Dawley rat pancreas at 300 umol/kg, sc after 2 hrs; format: ADME, organism-based; settings: in vivo; procedure, shortened: as §3
Rattus norvegicus [7] = test: Distribution in Sprague-Dawley rat kidney at 300 umol/kg, sc after 2 hrs; format: ADME, organism-based; settings: in vivo; procedure, shortened: as §3
Rattus norvegicus [8] = test: Distribution in Sprague-Dawley rat heart at 300 umol/kg, sc after 2 hrs; format: ADME, organism-based; settings: in vivo; procedure, shortened: as §3
Rattus norvegicus [9] = test: Distribution in Sprague-Dawley rat heart at 300 umol/kg, sc after 4 hrs; format: ADME, organism-based; settings: in vivo; procedure, shortened: as §3
Rattus norvegicus [10] = test: Distribution in Sprague-Dawley rat heart at 300 umol/kg, sc after 8 hrs; format: ADME, organism-based; settings: in vivo; procedure, shortened: as §3
[11] = Apparent partition coefficient of the compound at pH7.4; format: physicochemical; settings: octanol/water, pH 7.4; read-out: LogD7.4
Procedure, shortened: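 Apparent partition coefficient by shake-flask direct method between octanol and TRIS buffer, pH 7.4; reported as log of the fraction in the octanol layer (log P_app).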

Plasma = test: Distribution in Sprague-Dawley rat plasma at 300 umol/kg, sc; format: ADME; settings: read-out: Cp; procedure, shortened: as §3
Sapajus apella [12] = test: Iron-clearing efficiency in iron-loaded Cebus apella at 150 umol/kg, po; format: functional; procedure, shortened: as §1
Rattus norvegicus [13] = test: Distribution in Sprague-Dawley rat liver at 300 umol/kg, sc after 8 hrs; format: ADME, organism-based; settings: in vivo; procedure, shortened: as §3
Rattus norvegicus [14] = test: Distribution in Sprague-Dawley rat liver at 300 umol/kg, sc after 2 hrs; format: ADME, organism-based; settings: in vivo; procedure, shortened: as §3
[15] = Distribution in Sprague-Dawley rat plasma at 300 umol/kg, sc after 8 hrs; format: ADME, organism-based; procedure, shortened: as §3
[16] = Distribution in Sprague-Dawley rat plasma at 300 umol/kg, sc after 2 hrs; format: ADME, organism-based; procedure, shortened: as §3
Rattus norvegicus [17] = test: Nephrotoxicity in rat at 300 umol/kg; settings: in vivo

Drug uptake (Rattus norvegicus [6]) [nmol/g] | logD [11] | SMILES | Activity (Sapajus apella [1]) [%] | Activity (Rattus norvegicus [2]) [%] | Activity (Rattus norvegicus [5]) [%] | Activity (Sapajus apella [12]) [%] | also measured
 | -0.91 | CC1(C)SC(c2ccc(O)cc2O)=N[C@H]1C(=O)O |  |  |  |  | 
 | -0.34 | C[C@]1(C(=O)O)CSC(c2ccccc2O)=N1 |  |  |  |  | 
6 |  | C[C@]1(C(=O)O)CSC(c2ccc(O)cc2O)=N1 [DEFERITRIN] | 15.9 | 1.1 | 1.1 | 16.8 | Drug uptake (Rattus norvegicus [3]): 9 nmol/g; Drug uptake (Rattus norvegicus [13]): 12 nmol/g; Drug uptake (Rattus norvegicus [7]): 100 nmol/g; Drug uptake (Rattus norvegicus [8]): 5 nmol/g; concentration (Plasma): < 10 µM; Drug uptake (Rattus norvegicus [14]): 48 nmol/g

Second part, the compound before the results:

SMILES | Drug uptake (Rattus norvegicus [6]) [nmol/g] | logD [11] | Activity (Sapajus apella [1]) [%] | Activity (Rattus norvegicus [2]) [%] | Activity (Rattus norvegicus [5]) [%] | Activity (Sapajus apella [12]) [%] | also measured
CCOC(=O)[C@@]1(C)CSC(c2ccc(OCCOCCOCCOC)cc2O)=N1 |  |  | 17.9 | 11.4 |  |  | 
COCCOCCOCCOc1ccc(C2=N[C@@](C)(C(=O)O)CS2)c(O)c1 | 30 | -1.1 | 30.4 | 8.7 | 5.5 | 25.4 | Drug uptake (Rattus norvegicus [3]): < 10 nmol/g; Drug uptake (Rattus norvegicus [4]): 3 nmol/g; Drug uptake (Rattus norvegicus [7]): 41 nmol/g; Drug uptake (Rattus norvegicus [8]): 9 nmol/g; Drug uptake (Rattus norvegicus [9]): 5 nmol/g; Drug uptake (Rattus norvegicus [10]): 2 nmol/g; concentration (Plasma): < 10 µM
O=C(O)[C@H]1CSC(c2ccccc2O)=N1 |  | -0.93 |  |  |  |  | 
CC1(C)SC(c2ccccc2O)=N[C@H]1C(=O)O |  | -0.34 |  |  |  |  | 
COc1ccc(C2=N[C@@](C)(C(=O)O)CS2)c(O)c1 | 38 |  |  |  | 6.6 |  | concentration at 8 h [15]: 75 µM; concentration at 2 h [16]: 470 µM; Activity (Rattus norvegicus [17]): Active
COCCOCCOCCOc1ccc(C2=N[C@@](C)(C(=O)OC(C)C)CS2)c(O)c1 |  |  |  | 22.1 | 13.9 | 19.5 | 
